Measured values reported in ChEMBL document CHEMBL4622842, “Optimization and biological evaluation of imidazopyridine derivatives as a novel scaffold for γ-secretase modulators with oral efficacy against cognitive deficits in Alzheimer's disease model mice” (Bioorg Med Chem, 2020).
Active and inactive are the calls of the source. No cut-off for these calls is given here.

How the values were obtained:
Gamma-secretase = assay: Inhibition of gamma-secretase in human SK-N-BE cells assessed as decrease in amyloid beta 42 production treated for 6 hrs by ELISA; format: cell-based
Procedure, shortened: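 SK-N-BE(2) human neuroblastoma cells grown in RPMI1640 with 10% FBS and penicillin/streptomycin, plated in 96-well plates overnight, then exposed to a range of drug concentrations in 0.5% DMSO for 6 h. Medium Aβ1-42 was measured by sandwich ELISA (44A3 capture, biotin-82E1 detection, streptavidin-HRP, TMB). Total Aβ was measured by ELISA kit. Mean of two wells.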

[1] = Intrinsic clearance in rat liver microsomes at 0.2 uM incubated upto 45 mins by LC/MS-MS analysis; format: ADME, Microsome; conditions: for CLint scaled at 0.2 µM: liver microsomes
Procedure, shortened: (§1)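 Test compound at 0.2 μM incubated at 37 °C with pooled rat or mouse liver microsomes (0.2 mg protein/mL), 1 mM NADPH and 0.1 mM EDTA in 100 mM Na+-K+ phosphate, pH 7.4. Samples taken at 0, 15, 30 and 45 min; compound/internal-standard peak areas measured by LC-MS/MS to calculate CLint (mL/min/kg). Mean of duplicate experiments.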

Rattus norvegicus [2] = assay: Reduction in amyloid beta 42 production in Sprague-Dawley rat plasma at 30 mg/kg, po measured after 3 to 4 hrs by ELISA relative to control; format: functional
Procedure, shortened: (§2)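 Nonfasted 6-week-old male SD rats (n = 4 or 5) given a single oral dose of 10 or 30 mg/kg in 0.5% (w/v) methylcellulose. Blood and brain were taken under isoflurane 3 h post-dose (4 h for some entries). Hippocampus was sonicated in 10 volumes of TBS pH 7.4 with protease inhibitors and spun at 100,000g, 4 °C, 1 h. Aβx-42 in supernatant and plasma measured by ELISA; Student's t-test vs vehicle.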

Rattus norvegicus [3] = assay: Reduction in amyloid beta 42 production in Sprague-Dawley rat brain at 30 mg/kg, po measured after 3 to 4 hrs by ELISA relative to control; format: functional; procedure, shortened: as §2
[4] = Ratio of drug concentration in brain of Sprague-Dawley rat at 30 mg/kg, po to IC50 of gamma-secretase in human SK-N-BE cells; format: ADME, organism-based; conditions: in vivo
[5] = Ratio of drug concentration in brain to blood of Sprague-Dawley rat at 30 mg/kg, po measured after 3 hrs by LC/MS-MS analysis; format: ADME, organism-based; conditions: brain and blood
Procedure, shortened: (§3)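 Nonfasted 6-week-old male SD rats (n = 2 or 3) received a single oral dose of 10 or 30 mg/kg as a suspension in 0.5% (w/v) methylcellulose. Plasma and brain were sampled 3 h post-dose, proteins were precipitated with acetonitrile, and drug was quantified by LC-MS/MS. Values are the mean of two or three rats. The brain/plasma ratio was taken from these concentrations.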

[6] = Drug concentration in brain of Sprague-Dawley rat at 30 mg/kg, po measured after 3 hrs by LC/MS-MS analysis; format: ADME, organism-based; conditions: in vivo; procedure, shortened: as §3
[7] = Ratio of drug concentration in plasma of Sprague-Dawley rat at 30 mg/kg, po to IC50 of gamma-secretase in human SK-N-BE cells; format: ADME, organism-based; conditions: in vivo
[8] = Drug concentration in plasma of Sprague-Dawley rat at 30 mg/kg, po measured after 3 hrs by LC/MS-MS analysis; format: ADME, organism-based; procedure, shortened: as §3
[9] = Intrinsic clearance in mouse liver microsomes at 0.2 uM incubated upto 45 mins by LC/MS-MS analysis; format: ADME, Microsome; procedure, shortened: as §1
Rattus norvegicus [10] = assay: Reduction in amyloid beta 42 production in Sprague-Dawley rat plasma at 10 mg/kg, po measured after 3 to 4 hrs by ELISA relative to control; format: functional; procedure, shortened: as §2
[11] = Ratio of drug concentration in brain of Sprague-Dawley rat at 10 mg/kg, po to IC50 of gamma-secretase in human SK-N-BE cells; format: ADME, organism-based; conditions: in vivo
CYP3A4 [12] = biological target: T1, CYP3A4 (Homo sapiens, UniProt P08684); assay: Inhibition of CYP3A4 in human liver microsome assessed as enzyme residual activity pre-incubated for 0 min followed by midazolam addition incubated for 20 mins by LC-MS/MS analysis relative to control; format: ADME; conditions: liver microsomes, probe midazolam, read-out: INH
Procedure, shortened: (§4)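 Human liver microsomes at 0.1 mg protein/mL with 1 mM NADPH, 0.1 mM EDTA, 100 mM Na+-K+ phosphate pH 7.4 and 5 μM test compound, preincubated 0 or 30 min at 37 °C. Started with 1.5 μM midazolam, run 20 min, stopped with 80% acetonitrile containing internal standard. Peak-area ratios with compound vs without gave residual activity; mean of duplicates.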

Cytochrome P450 2D6 = Cytochrome P450 2D6 (Homo sapiens, UniProt P10635); assay: Inhibition of human recombinant CYP2D6 assessed as reduction in metabolite formation using AMMC as substrate incubated for 20 mins by fluorescence assay; format: ADME
Procedure, shortened: (§5)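 Recombinant human CYP with co-factors, fluorogenic substrate, potassium phosphate buffer pH 7.4 and test compound at 0.31–20 μM, incubated at 37 °C. Substrates and incubation times: CYP1A2, 5 μM CEC, 20 min; CYP2C9, 75 μM MFC, 30 min; CYP2C19, 25 μM CEC, 20 min; CYP2D6, AMMC, 20 min. Stopped with Tris base/acetonitrile; metabolite read by fluorescence. IC50 is the mean of duplicates.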

[13] = Ratio of drug concentration in plasma of Sprague-Dawley rat at 10 mg/kg, po to IC50 of gamma-secretase in human SK-N-BE cells; format: ADME, organism-based; conditions: in vivo
CYP3A4 [14] = biological target: T1, CYP3A4; assay: Inhibition of CYP3A4 in human liver microsome assessed as enzyme residual activity pre-incubated for 30 min followed by midazolam addition incubated for 20 mins by LC-MS/MS analysis relative to control; format: ADME; conditions: liver microsomes, probe midazolam, read-out: INH; procedure, shortened: as §4
Rattus norvegicus [15] = assay: Reduction in amyloid beta 42 production in Sprague-Dawley rat brain at 10 mg/kg, po measured after 3 to 4 hrs by ELISA relative to control; format: functional; procedure, shortened: as §2
Cytochrome P450 1A2 = biological target: T2, Cytochrome P450 1A2 (Homo sapiens, UniProt P05177); assay: Inhibition of human recombinant CYP1A2 assessed as reduction in metabolite formation using CEC as substrate incubated for 20 mins by fluorescence assay; format: ADME; procedure, shortened: as §5
T2 sequence (P05177 whole entry): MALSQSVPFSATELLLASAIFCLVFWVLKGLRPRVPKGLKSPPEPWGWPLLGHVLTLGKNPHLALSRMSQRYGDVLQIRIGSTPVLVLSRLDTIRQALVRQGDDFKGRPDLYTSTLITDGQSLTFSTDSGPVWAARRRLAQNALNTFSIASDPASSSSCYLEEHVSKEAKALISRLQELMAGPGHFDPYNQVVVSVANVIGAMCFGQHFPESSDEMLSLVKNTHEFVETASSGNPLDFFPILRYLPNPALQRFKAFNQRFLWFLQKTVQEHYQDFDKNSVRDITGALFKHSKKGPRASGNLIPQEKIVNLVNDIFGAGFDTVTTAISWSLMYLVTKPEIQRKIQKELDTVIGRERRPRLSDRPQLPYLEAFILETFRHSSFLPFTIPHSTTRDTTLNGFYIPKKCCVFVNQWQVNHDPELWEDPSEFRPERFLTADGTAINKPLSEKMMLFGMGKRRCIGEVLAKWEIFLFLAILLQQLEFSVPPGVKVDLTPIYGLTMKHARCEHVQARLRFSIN

[16] = Drug concentration in plasma of Sprague-Dawley rat at 10 mg/kg, po measured after 3 hrs by LC/MS-MS analysis; format: ADME, organism-based; procedure, shortened: as §3
[17] = Drug concentration in brain of Sprague-Dawley rat at 10 mg/kg, po measured after 3 hrs by LC/MS-MS analysis; format: ADME, organism-based; conditions: in vivo; procedure, shortened: as §3
Mus musculus = assay: Antialzheimer activity in transgenic Tg2576 mouse assessed as improvement of spatial memory impairment at 2 and 6 mg/kg, po administered daily for 8 weeks measured after 3 hrs on day 8 by Y-maze test; format: functional, organism-based; conditions: in the assay text read “8 days” for “8 weeks”
Procedure, shortened: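 Female Tg2576 mice, 6 months old, nonfasted (n = 5 or 6), dosed orally once daily for 8 days at 0.6, 2.0, 6.0 or 20 mg/kg as a suspension in 0.5% methyl cellulose. Three hours after the day-8 dose, each mouse started at the end of one arm of a three-arm Y-maze and explored freely for 8 min. Spontaneous alternation was scored; animals with <10 total arm entries were excluded. Student's t-test vs vehicle.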

Cytochrome P450 2C19 = Cytochrome P450 2C19 (Homo sapiens, UniProt P33261); assay: Inhibition of human recombinant CYP2C19 assessed as reduction in metabolite formation using CEC as substrate incubated for 20 mins by fluorescence assay; format: ADME; procedure, shortened: as §5
[18] = Ratio of drug concentration in brain to blood of Sprague-Dawley rat at 10 mg/kg, po measured after 3 hrs by LC/MS-MS analysis; format: ADME, organism-based; conditions: brain and blood; procedure, shortened: as §3
Cytochrome P450 2C9 = Cytochrome P450 2C9 (Homo sapiens, UniProt P11712); assay: Inhibition of human recombinant CYP2C9 assessed as reduction in metabolite formation using MFC as substrate incubated for 30 mins by fluorescence assay; format: ADME; procedure, shortened: as §5
Chain of Cytochrome P450 2C9 (P11712 whole entry): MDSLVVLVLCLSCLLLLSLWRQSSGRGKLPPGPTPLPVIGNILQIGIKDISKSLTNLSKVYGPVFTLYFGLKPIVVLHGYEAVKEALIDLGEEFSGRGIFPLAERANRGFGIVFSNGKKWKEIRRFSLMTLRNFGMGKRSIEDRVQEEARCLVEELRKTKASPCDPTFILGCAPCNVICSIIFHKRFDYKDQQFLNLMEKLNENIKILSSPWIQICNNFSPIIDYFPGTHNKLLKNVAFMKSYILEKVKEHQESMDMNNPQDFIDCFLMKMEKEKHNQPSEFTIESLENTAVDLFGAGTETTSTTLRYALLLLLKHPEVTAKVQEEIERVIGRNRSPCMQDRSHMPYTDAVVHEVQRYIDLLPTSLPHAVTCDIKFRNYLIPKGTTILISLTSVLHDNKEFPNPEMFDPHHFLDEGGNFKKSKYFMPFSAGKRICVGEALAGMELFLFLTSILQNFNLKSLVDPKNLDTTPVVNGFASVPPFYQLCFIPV

T1 sequence (P08684 whole entry): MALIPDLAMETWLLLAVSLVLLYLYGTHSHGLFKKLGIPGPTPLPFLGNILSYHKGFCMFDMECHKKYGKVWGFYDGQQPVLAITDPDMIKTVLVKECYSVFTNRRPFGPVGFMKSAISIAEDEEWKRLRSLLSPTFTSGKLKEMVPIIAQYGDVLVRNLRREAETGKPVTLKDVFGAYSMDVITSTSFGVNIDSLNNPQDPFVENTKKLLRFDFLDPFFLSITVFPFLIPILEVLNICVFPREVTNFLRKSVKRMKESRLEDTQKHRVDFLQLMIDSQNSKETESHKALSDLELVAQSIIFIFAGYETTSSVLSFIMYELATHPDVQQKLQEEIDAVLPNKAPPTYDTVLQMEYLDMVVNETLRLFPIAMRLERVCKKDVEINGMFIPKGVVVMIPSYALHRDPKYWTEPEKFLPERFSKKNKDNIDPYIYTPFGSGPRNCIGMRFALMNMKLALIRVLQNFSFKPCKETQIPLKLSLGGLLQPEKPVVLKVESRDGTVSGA
Chain of Cytochrome P450 2C19 (P33261 whole entry): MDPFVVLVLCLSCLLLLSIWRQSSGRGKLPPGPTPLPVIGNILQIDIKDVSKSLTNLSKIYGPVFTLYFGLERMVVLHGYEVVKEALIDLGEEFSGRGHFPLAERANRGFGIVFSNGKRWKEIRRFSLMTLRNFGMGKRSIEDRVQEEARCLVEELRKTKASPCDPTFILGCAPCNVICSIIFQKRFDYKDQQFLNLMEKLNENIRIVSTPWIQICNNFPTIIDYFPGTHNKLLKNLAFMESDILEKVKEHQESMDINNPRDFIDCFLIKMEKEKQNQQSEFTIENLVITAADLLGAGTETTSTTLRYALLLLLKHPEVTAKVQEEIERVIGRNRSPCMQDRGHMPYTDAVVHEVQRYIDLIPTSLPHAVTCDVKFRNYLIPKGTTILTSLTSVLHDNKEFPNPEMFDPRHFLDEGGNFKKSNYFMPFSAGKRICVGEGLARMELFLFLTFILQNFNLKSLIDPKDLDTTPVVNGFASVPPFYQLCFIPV
Chain of Cytochrome P450 2D6 (P10635 whole entry): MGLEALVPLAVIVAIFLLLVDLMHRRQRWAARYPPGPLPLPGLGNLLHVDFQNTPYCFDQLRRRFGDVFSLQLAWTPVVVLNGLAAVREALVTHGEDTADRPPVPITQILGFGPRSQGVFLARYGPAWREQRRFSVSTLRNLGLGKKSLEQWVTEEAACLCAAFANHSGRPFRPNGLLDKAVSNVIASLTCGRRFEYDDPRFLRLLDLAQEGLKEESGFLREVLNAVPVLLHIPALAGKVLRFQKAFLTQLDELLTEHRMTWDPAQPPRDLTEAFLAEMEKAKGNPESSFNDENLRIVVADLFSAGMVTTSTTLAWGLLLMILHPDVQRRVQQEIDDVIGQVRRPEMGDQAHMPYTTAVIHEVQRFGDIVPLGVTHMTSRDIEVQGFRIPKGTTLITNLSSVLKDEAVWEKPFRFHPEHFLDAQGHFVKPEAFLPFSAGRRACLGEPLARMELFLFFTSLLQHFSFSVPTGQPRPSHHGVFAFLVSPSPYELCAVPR

Row | SMILES | IC50 (Gamma-secretase) [nM] | CLint scaled at 0.2 µM [1] [mL/min/kg] | inhibition in vivo at 30 mg/kg (Rattus norvegicus [2]) [%] | inhibition in vivo at 30 mg/kg (Rattus norvegicus [3]) [%] | further results
1 | CCNC(=O)c1ccc(-c2c(C)nc3c(OCc4ccc(-c5cccc(C(F)(F)F)c5)cc4)cccn23)cn1 | 61 | 38 | 62 | 15 | –
2 | CCNC(=O)c1ccc(-c2c(C)nc3c(OCc4ccc(-c5ccc(C(F)(F)F)cc5)cc4)cccn23)cn1.Cl | 210 | – | 40 | 4 | CLH ([1]; microsomes, 0.75 h, 0.2 µM): Stable
3 | Cc1nc2c(OCc3ccc(-c4ccc(F)cc4)cc3)cccn2c1-c1ccc2c(=O)n(C)oc2c1.Cl | 69 | 167 | 81 | 29 | Ratio [4]: 81; Kp at 3 h [5]: 0.27; Ct [6]: 5.6 nmol/g; Ratio [7]: 304; concentration at 3 h [8]: 21 µM
4 | CCNC(=O)c1ccc(-c2c(C)nc3c(OCc4ccc(-c5ccccc5C(F)(F)F)cc4)cccn23)cn1 | 180 | 790 | – | – | –
5 | CCn1sc2cc(-c3c(C)nc4c(OCc5ccc(-c6ccc(F)cc6)cc5)cccn34)ccc2c1=O | > 2000 | – | – | – | –
6 | CCNC(=O)c1ccc(-c2c(C)nc3c(OCc4ccc(-c5ccccc5)cc4)cccn23)cn1.Cl | – | 835 | 28 | 13 | Ratio [4]: 23; Kp at 3 h [5]: 0.3; Ct [6]: 2.1 nmol/g; CLint scaled at 0.2 µM [9]: 227 mL/min/kg; Ratio [7]: 75; concentration at 3 h [8]: 6.8 µM
7 | CCn1[nH]c2cc(-c3c(C)nc4c(OCc5ccc(-c6ccc(F)cc6)cc5)cccn34)ccc2c1=O | 390 | – | – | – | –
8 | CCn1c(=O)c2ccc(-c3c(C)nc4c(OCc5ccc(-c6ccc(F)cc6)cc5)cccn34)cc2n1C | > 2000 | – | – | – | –
9 | CCNC(=O)c1ccc(-c2c(C)nc3c(OCc4ccc(-c5ccccc5F)cc4)cccn23)cn1 | 220 | > 1000 | – | – | –
10 | CCNC(=O)c1ccc(-c2c(C)nc3c(OCc4ccc(-c5ccc(F)cc5)cc4)cccn23)cn1 | 75 | 221 | 43 | 22 | –
11 | CCN1Cc2cc(-c3c(C)nc4c(OCc5ccc(-c6ccc(F)cc6)cc5)cccn34)ccc2C1=O | 92 | 345 | 59 | 10 | –
12 | CCn1oc2cc(-c3c(C)nc4c(OCc5ccc(-c6ccc(F)cc6)cc5)cccn34)ccc2c1=O | 90 | 214 | 63 | 20 | –
13 | CNC(=O)c1ccc(-c2c(C)nc3c(OCc4ccc(-c5ccc(F)cc5)cc4)cccn23)cn1.Cl | 37 | 147 | 68 | 40 | Ratio [4]: 193; Kp at 3 h [5]: 0.44; Ct [6]: 7.1 nmol/g; Ratio [7]: 446; concentration at 3 h [8]: 17 µM
14 | CNC(=O)c1ccc(-c2c(C)nc3c(OCc4ccc(-c5ccc(F)cc5)cc4F)cccn23)cn1.Cl | 29 | 115 | 77 | 42 | Ratio [4]: 121; inhibition in vivo at 10 mg/kg (Rattus norvegicus [10]): 63%; Kp at 3 h [5]: 0.23; Ratio [11]: 51; activity at 20 min (CYP3A4 [12]): 109%; IC50 (Cytochrome P450 2D6): > 10000 nM; Ratio [13]: 196; Ct [6]: 3.5 nmol/g; activity at 20 min (CYP3A4 [14]): 104%; inhibition in vivo at 10 mg/kg (Rattus norvegicus [15]): 23%; IC50 (Cytochrome P450 1A2): > 10000 nM; concentration at 3 h [16]: 5.7 µM; Ct [17]: 1.5 nmol/g; Activity (Mus musculus): Active; IC50 (Cytochrome P450 2C19): > 10000 nM; Ratio [7]: 561; Kp at 3 h [18]: 0.27; concentration at 3 h [8]: 16 µM; IC50 (Cytochrome P450 2C9): > 10000 nM
15 | CCNC(=O)c1ccc(-c2c(C)nc3c(OCc4ccc(-c5cccc(F)c5)cc4)cccn23)cn1 | 99 | 307 | 42 | 22 | –
